Assays:
MDA-MB-231 = experiment: Antiproliferative activity against human MDA-MB-231 cells; type: functional, cell-based
MGC-803 = experiment: Antiproliferative activity against human MGC-803 cells; type: functional, cell-based
A549 = experiment: Antiproliferative activity against human A549 cells; type: functional, cell-based
[1] = Metabolic stability in human liver microsomes assessed as clearance at 0.1 uM preincubated for 10 mins followed by NADPH addition and measured upto 60 mins by LC-MS/MS analysis; type: ADME, Microsome; details: 1 h, time <=70 min
How it was run: (§1)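 Microsomes at 0.33 mg/mL in 0.1 M Tris pH 7.4 with 5 mM MgCl2; compound final 0.1 μM (0.01% DMSO, 0.005% BSA). Preincubated 10 min at 37 °C, then started with 1 mM NADPH. Sampled at 0, 7, 17, 30 and 60 min and quenched with cold methanol. Centrifuged, then analysed by LC-MS/MS.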

[2] = Metabolic stability in human liver microsomes assessed as half life at 0.1 uM preincubated for 10 mins followed by NADPH addition and measured upto 60 mins by LC-MS/MS analysis; type: ADME, Microsome; details: time <=70 min; how it was run: as §1
[3] = Toxicity in NOD/SCID mouse xenografted with patient-derived breast cancer cells assessed as change in body weight at 5 to 15 mg/kg, ip administered once daily for 20 days; details: in vivo, 480 h
[4] = Antitumor activity against patient-derived breast cancer cells xenografted in NOD/SCID mouse assessed as tumor growth inhibition at 15 mg/kg, ip administered once daily for 20 days; details: Homo sapiens, Breast cancer cell line, 480 h, read-out: TGI

| Compound | IC50 (MDA-MB-231) [µM] | IC50 (MGC-803) [µM] | IC50 (A549) [µM] | CLH [1] [mL/min/g] | half-life at 0.1 µM [2] [min] | Activity [3] | inhibition in vivo at 15 mg/kg [4] [%] |
| --- | --- | --- | --- | --- | --- | --- | --- |
| COc1ccn2c(CC(=O)Nc3ccc4c(c3)S(=O)(=O)C=C4)c(-c3ccccc3)nc2c1 | 1.2 | 1 | 0.6 | 208.4 | 10.1 | – | – |
| O=C(Cc1c(-c2ccccc2)nc2ccc(Br)cn12)Nc1ccc2c(c1)S(=O)(=O)C=C2 | 2 | 1.5 | 0.8 | – | – | – | – |
| COc1cccn2c(CC(=O)Nc3ccc4c(c3)S(=O)(=O)C=C4)c(-c3ccccc3)nc12 | 2.2 | 1.7 | 1 | – | – | – | – |
| COc1ccc2nc(-c3ccccc3)c(CC(=O)Nc3ccc4c(c3)S(=O)(=O)C=C4)n2c1 | 2.1 | 1.7 | 1.2 | – | – | – | – |
| O=C(Cc1c(-c2ccccc2)nc2cc(Br)ccn12)Nc1ccc2c(c1)S(=O)(=O)C=C2 | 0.9 | 0.9 | 0.8 | – | – | – | – |
| O=C(Cc1c(-c2ccccc2)nc2cc(-c3ccccc3)ccn12)Nc1ccc2c(c1)S(=O)(=O)C=C2 | 2.4 | 1.7 | 1.1 | – | – | – | – |
| CS(=O)(=O)c1ccc(-c2nc3ccccn3c2CC(=O)Nc2ccc3c(c2)S(=O)(=O)C=C3)cc1 | 6.4 | 6.9 | 7.5 | – | – | – | – |
| O=C(Nc1nnc(-c2ccco2)o1)c1cc(-c2ccccc2)nc2ccccc12 | 18.2 | 7.43 | 11.6 | – | – | Non-Toxic | – |
| COc1ccn2c(CC(=O)Nc3ccc4c(c3)S(=O)(=O)C=C4)c(-c3ccc4ccccc4c3)nc2c1 | 1.4 | 1.5 | 1 | – | – | – | – |
| COc1ccn2c(CC(=O)Nc3ccc4c(c3)S(=O)(=O)C=C4)c(-c3ccc(S(C)(=O)=O)cc3)nc2c1 | 5.8 | 6.4 | 5.8 | – | – | – | – |
| COc1ccn2c(CC(=O)Nc3ccc(-c4ccco4)cc3)c(-c3ccccc3)nc2c1 | 10 | 2.5 | 6.6 | – | – | – | – |
| COc1ccn2c(CC(=O)Nc3ccc4c(c3)S(=O)(=O)C=C4)c(-c3cccs3)nc2c1 | 1.4 | 1.3 | 1.1 | – | – | – | – |
| Cc1ccc2nc(-c3ccc(Cl)cc3)c(CC(=O)Nc3ccc4c(c3)S(=O)(=O)C=C4)n2c1 | 2 | 1.6 | 1.2 | – | – | – | – |
| COc1ccn2c(CC(=O)Nc3ccc4c(c3)S(=O)(=O)C=C4)c(-c3ccc(F)cc3)nc2c1 | 5.1 | 0.9 | 1.3 | – | – | – | – |
| O=C(Cc1c(-c2ccccc2)nc2cc(Cl)ccn12)Nc1ccc2c(c1)S(=O)(=O)C=C2 | 1.1 | 1.3 | 0.7 | – | – | – | – |
| O=C(Cc1c(-c2ccc([N+](=O)[O-])cc2)nc2ccccn12)Nc1ccc2c(c1)S(=O)(=O)C=C2 | 6.5 | 5.2 | 5.4 | – | – | – | – |
| Cc1ccc(-c2nc3ccc(C)cn3c2CC(=O)Nc2ccc3c(c2)S(=O)(=O)C=C3)cc1 | 2.1 | 1.8 | 0.9 | – | – | – | – |
| COc1ccn2c(CC(=O)Nc3ccc4c(c3)S(=O)(=O)C=C4)c(-c3ccc([N+](=O)[O-])cc3)nc2c1 | 4.4 | 2.6 | 1.7 | – | – | – | – |
| COc1ccn2c(CC(=O)Nc3ccc(C4CCCCC4)cc3)c(-c3ccccc3)nc2c1 | 5.4 | 4.7 | 5.6 | – | – | – | – |
| Cn1cc(-c2ccn3c(CC(=O)Nc4ccc5c(c4)S(=O)(=O)C=C5)c(-c4ccccc4)nc3c2)cn1 | 1.4 | 0.7 | 0.8 | – | – | – | – |
| Cc1ccc2nc(-c3ccc(C#N)cc3)c(CC(=O)Nc3ccc4c(c3)S(=O)(=O)C=C4)n2c1 | 2 | 2.4 | 2.5 | – | – | – | – |
| Cc1ccc(-c2nc3ccccn3c2CC(=O)Nc2ccc3c(c2)S(=O)(=O)C=C3)cc1 | 4.1 | 2.7 | 5.5 | – | – | – | – |
| COc1ccn2c(CC(=O)Nc3ccc4c(c3)S(=O)(=O)C=C4)c(-c3ccc(C(F)(F)F)cc3)nc2c1 | 0.7 | 0.4 | 0.4 | 478 | 4.4 | – | – |
| Cc1ccn2c(CC(=O)Nc3ccc4c(c3)S(=O)(=O)C=C4)c(-c3ccccc3)nc2c1 | 1.6 | 1 | 0.7 | – | – | – | – |
| COc1ccn2c(CC(=O)Nc3ccc(-c4ccccc4)cc3)c(-c3ccccc3)nc2c1 | 10.5 | 3.5 | 3.2 | – | – | – | – |

More lines, main results first:

| IC50 (MDA-MB-231) [µM] | IC50 (MGC-803) [µM] | IC50 (A549) [µM] | Compound | CLH [1] [mL/min/g] | half-life at 0.1 µM [2] [min] | Activity [3] | inhibition in vivo at 15 mg/kg [4] [%] |
| --- | --- | --- | --- | --- | --- | --- | --- |
| 20.2 | 22.5 | 23.4 | O=C(Cc1cnc2ccccn12)Nc1ccc2c(c1)S(=O)(=O)C=C2 | – | – | – | – |
| > 100 | 39.6 | 40.9 | CCCCc1ccc(NC(=O)c2cc(-c3ccccc3)nc3cc(OC)ccc23)cc1 | – | – | – | – |
| > 100 | 50.4 | > 100 | COc1ccc2c(C(=O)Nc3ccc(Cl)cc3)cc(-c3ccccc3)nc2c1 | – | – | – | – |
| 5.3 | 4.8 | 4.3 | COc1ccc2c(C(=O)Nc3ccc(-c4cc5ccccc5o4)cc3)cc(-c3ccccc3)nc2c1 | – | – | – | – |
| 1 | 0.5 | 0.7 | COc1ccc(-c2ccn3c(CC(=O)Nc4ccc5c(c4)S(=O)(=O)C=C5)c(-c4ccccc4)nc3c2)cc1 | – | – | – | – |
| 50 | 14.6 | 16.6 | O=C(NCc1ccc(C2CCCCC2)cc1)c1cc(-c2ccccc2)nc2cc(O)ccc12 | – | – | – | – |
| > 100 | > 100 | > 100 | COc1ccc2c(C(=O)Nc3ccc(-c4ccc(C(C)C)cc4)cc3)cc(-c3ccccc3)nc2c1 | – | – | – | – |
| 5.9 | 4.9 | 4.9 | COc1ccc2c(C(=O)Nc3ccc(C4CCCCC4)cc3)cc(-c3ccccc3)nc2c1 | – | – | – | – |
| > 100 | > 100 | > 100 | COc1ccc2c(C(=O)Nc3ccc(C)cc3)cc(-c3ccccc3)nc2c1 | – | – | – | – |
| > 100 | > 100 | > 100 | O=C(O)COc1ccc2c(C(=O)Nc3ccc(C4CCCCC4)cc3)cc(-c3ccccc3)nc2c1 | – | – | – | – |
| 11.2 | 40.4 | 29.9 | COc1ccc2c(C(=O)Nc3ccc(-c4ccc(F)cc4)cc3)cc(-c3ccccc3)nc2c1 | – | – | – | – |
| > 100 | 20.1 | > 100 | O=C(NCc1ccc(C2CCCCC2)cc1)c1cc(-c2ccccc2)nc2ccccc12 | – | – | – | – |
| 25.5 | 15.5 | 21.4 | COc1ccc2c(C(=O)Nc3ccc(Br)cc3)cc(-c3ccccc3)nc2c1 | – | – | – | – |
| 5.3 | 2.6 | 3 | COc1ccc2c(C(=O)Nc3ccc(-c4ccccc4)cc3)cc(-c3ccccc3)nc2c1 | – | – | – | – |
| > 100 | 64.8 | > 100 | COc1ccc2c(C(=O)Nc3ccc(-c4cccnc4)cc3)cc(-c3ccccc3)nc2c1 | – | – | – | – |
| > 100 | > 100 | > 100 | O=C(Nc1ccc(C2CCCCC2)cc1)c1cc(-c2ccccc2)nc2cc(O)ccc12 | – | – | – | – |

| IC50 (MDA-MB-231) [µM] | IC50 (MGC-803) [µM] | IC50 (A549) [µM] | Compound | CLH [1] [mL/min/g] | half-life at 0.1 µM [2] [min] | Activity [3] | inhibition in vivo at 15 mg/kg [4] [%] |
| --- | --- | --- | --- | --- | --- | --- | --- |
| 10.8 | 15 | 15 | COc1ccc2c(C(=O)Nc3ccc(-c4cccs4)cc3)cc(-c3ccccc3)nc2c1 | – | – | – | – |
| > 100 | > 100 | > 100 | COc1ccc(NC(=O)c2cc(-c3ccccc3)nc3cc(OC)ccc23)cc1 | – | – | – | – |
| 10 | 5.9 | 5.8 | O=C(Nc1ccc(C2CCCCC2)cc1)c1cc(-c2ccccc2)nc2ccccc12 | – | – | – | – |
| 20.2 | 15.6 | 15.6 | COc1ccc2c(C(=O)Nc3ccc(-c4ccc(SC)cc4)cc3)cc(-c3ccccc3)nc2c1 | – | – | – | – |
| 21 | 5.8 | 4.9 | COc1ccc(-c2ccc(NC(=O)c3cc(-c4ccccc4)nc4cc(OC)ccc34)cc2)cc1 | – | – | – | – |
| > 100 | > 100 | > 100 | COc1ccn2c(C(=O)Nc3ccc(C4CCCCC4)cc3)c(-c3ccccc3)nc2c1 | – | – | – | – |
| > 100 | > 100 | > 100 | COc1ccc2c(C(=O)Nc3ccc(F)cc3)cc(-c3ccccc3)nc2c1 | – | – | – | – |
| > 100 | > 100 | > 100 | COc1ccc2c(C(=O)Nc3ccc(C(C)C)cc3)cc(-c3ccccc3)nc2c1 | – | – | – | – |
| > 100 | > 100 | > 100 | O=C(O)COc1ccc2c(C(=O)NCc3ccc(C4CCCCC4)cc3)cc(-c3ccccc3)nc2c1 | – | – | – | – |
| > 100 | > 100 | > 100 | CCOC(=O)COc1ccc2c(C(=O)Nc3ccc(C4CCCCC4)cc3)cc(-c3ccccc3)nc2c1 | – | – | – | – |
| > 100 | > 100 | > 100 | COc1ccc2c(C(=O)Nc3ccc(-c4ccc5cc[nH]c5c4)cc3)cc(-c3ccccc3)nc2c1 | – | – | – | – |
| 2 | 5.6 | 5 | CN(CC(=O)N(Cc1ccc(C2CCCCC2)cc1)c1ccc(C(=O)O)c(O)c1)S(=O)(=O)c1c(F)c(F)c(F)c(F)c1F | – | – | Non-Toxic | 63.6 |
| 10.3 | 2.1 | 5.5 | COc1ccc2c(C(=O)Nc3ccc(-c4ccco4)cc3)cc(-c3ccccc3)nc2c1 | – | – | – | – |
| > 100 | > 100 | > 100 | CCOC(=O)COc1ccc2c(C(=O)NCc3ccc(C4CCCCC4)cc3)cc(-c3ccccc3)nc2c1 | – | – | – | – |
| > 100 | > 100 | > 100 | COc1ccc2c(C(=O)NCc3ccc(C4CCCCC4)cc3)cc(-c3ccccc3)nc2c1 | – | – | – | – |
